In ChEMBL document CHEMBL2384906, “Biological activity, design, synthesis and structure activity relationship of some novel derivatives of curcumin containing sulfonamides” (Eur J Med Chem, 2013):
In brackets after ≈: the same amount, converted by molar mass. Activity calls are given as the source filed them. No cut-off for these calls is given here.

Columns and labels:
Staphylococcus aureus [1] = assay: Antimicrobial activity against Staphylococcus aureus ATCC 11632 assessed as diameter of inhibition zone at 80 uM after 24 hrs by Kirby -Baur disc diffusion method; assay type: functional; details: ATCC 11632, 24 h, read-out: DIZ
Method in brief: (§1)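 Kirby-Bauer disc diffusion was used. Acetone stocks (160 µM) were serially doubled down to 80, 40 and 20 µM. 4 µL of each went onto 5 mm sterile paper discs, which were dried 30 min at 50 °C. Inoculum was 1.5 × 10⁸ CFU/mL diluted to 3 × 10² CFU/mL, and 50 µL was spread on Mueller-Hinton agar. After 24 h at 37 °C the inhibition-zone diameter was measured. Ciprofloxacin served as positive control.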

Mus musculus = assay: Antiinflammatory activity in mouse assessed as inhibition of carrageenan-induced increase in paw volume at 200 mg/kg administered 1 hr prior to carrageenan challenge measured after 3 hrs relative to control; assay type: functional
Method in brief: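 Mice were fasted 2 h and placed in groups of five. Controls received saline i.p. Phenylbutazone was given at 100 mg/kg i.p., curcumin at 200 mg/kg i.p., and derivatives at 200 mg/kg. After 1 h, 0.1 mL of 1% carrageenan in saline was injected subplantar into the right hind paw. Paw volume was followed by plethysmometer for 3 h, and % inhibition was calculated as (Vc − Vt)/Vc × 100.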

Aspergillus flavus [2] = assay: Antifungal activity against Aspergillus flavus MTCC 1021 assessed as zone of inhibition at 40 uM after 48 hrs by disc diffusion method; assay type: functional; details: MTCC 1021, 48 h, read-out: IZ
Method in brief: (§2)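 Spores from 4-day potato dextrose agar cultures, suspended in sterile water at 1.5 × 10⁵ CFU/mL. 0.2 mL was spread on potato dextrose agar. 5 mm filter-paper discs soaked with test compound were laid on the lawn. Incubation was 48 h at 28 °C, then the inhibition zone was measured in mm. Fluconazole was the positive control and acetone the negative control.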

Staphylococcus aureus [3] = assay: Antimicrobial activity against Staphylococcus aureus ATCC 11632 assessed as diameter of inhibition zone at 20 uM after 24 hrs by Kirby -Baur disc diffusion method; assay type: functional; details: ATCC 11632, 24 h, read-out: DIZ; method in brief: as §1
Salmonella typhi [4] = assay: Antimicrobial activity against Salmonella typhi ATCC 23564 after 24 hrs by broth micro serial dilution method; assay type: functional, Salmonella enterica subsp. enterica serovar Typhi; details: Salmonella enterica, ATCC 23564, 24 h
QG-56 = assay: Cytotoxicity against human QG56 cells after 24 hrs by MTT assay; assay type: functional, cell-based
Method in brief: (§3)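 The MTT assay seeded 5 × 10⁴ cells per well and grew them 24 h in RPMI 1640 with compound at 2.5–200 µM. Medium without cells was the blank and adriamycin the positive control. MTT was added for 4 h at 37 °C, formazan was solubilised, and absorbance was read at 570 nm. IC50 is the concentration that cuts viability 50% against untreated cells.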

Pseudomonas aeruginosa [5] = assay: Antimicrobial activity against Pseudomonas aeruginosa ATCC 15499 assessed as diameter of inhibition zone at 20 uM after 24 hrs by Kirby -Baur disc diffusion method; assay type: functional; details: ATCC 15499, 24 h, read-out: DIZ; method in brief: as §1
Pseudomonas aeruginosa [6] = assay: Antimicrobial activity against Pseudomonas aeruginosa ATCC 15499 assessed as diameter of inhibition zone at 40 uM after 24 hrs by Kirby -Baur disc diffusion method; assay type: functional; details: ATCC 15499, 24 h, read-out: DIZ; method in brief: as §1
Staphylococcus aureus [7] = assay: Antimicrobial activity against Staphylococcus aureus ATCC 11632 assessed as diameter of inhibition zone at 40 uM after 24 hrs by Kirby -Baur disc diffusion method; assay type: functional; details: ATCC 11632, 24 h, read-out: DIZ; method in brief: as §1
Curvularia lunata [8] = assay: Antifungal activity against Curvularia lunata MTCC 581 assessed as zone of inhibition at 40 uM after 48 hrs by disc diffusion method; assay type: functional; details: MTCC 581, 48 h, read-out: IZ; method in brief: as §2
Pseudomonas aeruginosa [9] = assay: Antimicrobial activity against Pseudomonas aeruginosa ATCC 15499 assessed as diameter of inhibition zone at 80 uM after 24 hrs by Kirby -Baur disc diffusion method; assay type: functional; details: ATCC 15499, 24 h, read-out: DIZ; method in brief: as §1
Salmonella typhi [10] = assay: Antimicrobial activity against Salmonella typhi ATCC 23564 assessed as diameter of inhibition zone at 80 uM after 24 hrs by Kirby -Baur disc diffusion method; assay type: functional, Salmonella enterica subsp. enterica serovar Typhi; details: Salmonella enterica, ATCC 23564, 24 h; read-out: DIZ
Aspergillus niger [11] = assay: Antifungal activity against Aspergillus niger MTCC 1108 after 48 hrs; assay type: functional; details: MTCC 1108, 48 h
Aspergillus niger [12] = assay: Antifungal activity against Aspergillus niger MTCC 1108 assessed as zone of inhibition at 20 uM after 48 hrs by disc diffusion method; assay type: functional; method in brief: as §2
Aspergillus niger [13] = assay: Antifungal activity against Aspergillus niger MTCC 1108 assessed as zone of inhibition at 80 uM after 48 hrs by disc diffusion method; assay type: functional; details: MTCC 1108, 48 h, read-out: IZ; method in brief: as §2
HCT-116 = assay: Cytotoxicity against human HCT116 cells after 24 hrs by MTT assay; assay type: functional, cell-based; method in brief: as §3
Bacillus cereus [14] = assay: Antimicrobial activity against Bacillus cereus MTCC 7350 assessed as diameter of inhibition zone at 20 uM after 24 hrs by Kirby -Baur disc diffusion method; assay type: functional; details: MTCC 7350, 24 h, read-out: DIZ; method in brief: as §1
Aspergillus flavus [15] = assay: Antifungal activity against Aspergillus flavus MTCC 1021 assessed as zone of inhibition at 20 uM after 48 hrs by disc diffusion method; assay type: functional; method in brief: as §2
HepG2 = assay: Cytotoxicity against human HepG2 cells after 24 hrs by MTT assay; assay type: functional, cell-based; method in brief: as §3
Escherichia coli [16] = assay: Antimicrobial activity against Escherichia coli ATCC 35218 assessed as diameter of inhibition zone at 80 uM after 24 hrs by Kirby -Baur disc diffusion method; assay type: functional; details: ATCC 35218, 24 h, read-out: DIZ; method in brief: as §1
Trichoderma viride [17] = assay: Antifungal activity against Trichoderma viride MTCC 1107 assessed as zone of inhibition at 80 uM after 48 hrs by disc diffusion method; assay type: functional; details: MTCC 1107, 48 h, read-out: IZ; method in brief: as §2
Bacillus cereus [18] = assay: Antimicrobial activity against Bacillus cereus MTCC 7350 assessed as diameter of inhibition zone at 80 uM after 24 hrs by Kirby -Baur disc diffusion method; assay type: functional; details: MTCC 7350, 24 h, read-out: DIZ; method in brief: as §1
Aspergillus flavus [19] = assay: Antifungal activity against Aspergillus flavus MTCC 1021 after 48 hrs; assay type: functional; details: MTCC 1021, 48 h
HeLa = assay: Cytotoxicity against human HeLa cells after 24 hrs by MTT assay; assay type: functional, cell-based; method in brief: as §3
Pseudomonas aeruginosa [20] = assay: Antimicrobial activity against Pseudomonas aeruginosa ATCC 15499 after 24 hrs by broth micro serial dilution method; assay type: functional; details: ATCC 15499, 24 h
Method in brief: (§4)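 This was broth microdilution in autoclaved Mueller-Hinton broth. 150 µL of compound per well was serially diluted […], and 50 µL of test organism was added. Plates were incubated 24 h at 37 °C and optical density was read.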

Bacillus cereus [21] = assay: Antimicrobial activity against Bacillus cereus MTCC 7350 assessed as diameter of inhibition zone at 40 uM after 24 hrs by Kirby -Baur disc diffusion method; assay type: functional; details: MTCC 7350, 24 h, read-out: DIZ; method in brief: as §1
Escherichia coli [22] = assay: Antimicrobial activity against Escherichia coli ATCC 35218 after 24 hrs by broth micro serial dilution method; assay type: functional; details: ATCC 35218, 24 h; method in brief: as §4
Trichoderma viride [23] = assay: Antifungal activity against Trichoderma viride MTCC 1107 after 48 hrs; assay type: functional; details: MTCC 1107, 48 h
Salmonella typhi [24] = assay: Antimicrobial activity against Salmonella typhi ATCC 23564 assessed as diameter of inhibition zone at 20 uM after 24 hrs by Kirby -Baur disc diffusion method; assay type: functional, Salmonella enterica subsp. enterica serovar Typhi; details: Salmonella enterica, ATCC 23564, 24 h; read-out: DIZ
Escherichia coli [25] = assay: Antimicrobial activity against Escherichia coli ATCC 35218 assessed as diameter of inhibition zone at 40 uM after 24 hrs by Kirby -Baur disc diffusion method; assay type: functional; details: ATCC 35218, 24 h, read-out: DIZ; method in brief: as §1
Salmonella typhi [26] = assay: Antimicrobial activity against Salmonella typhi ATCC 23564 assessed as diameter of inhibition zone at 40 uM after 24 hrs by Kirby -Baur disc diffusion method; assay type: functional, Salmonella enterica subsp. enterica serovar Typhi; details: Salmonella enterica, ATCC 23564, 24 h; read-out: DIZ
Bacillus cereus [27] = assay: Antimicrobial activity against Bacillus cereus MTCC 7350 after 24 hrs by broth micro serial dilution method; assay type: functional; details: MTCC 7350, 24 h; method in brief: as §4
Curvularia lunata [28] = assay: Antifungal activity against Curvularia lunata MTCC 581 assessed as zone of inhibition at 20 uM after 48 hrs by disc diffusion method; assay type: functional; details: MTCC 581, 48 h, read-out: IZ; method in brief: as §2
Aspergillus niger [29] = assay: Antifungal activity against Aspergillus niger MTCC 1108 assessed as zone of inhibition at 40 uM after 48 hrs by disc diffusion method; assay type: functional; details: MTCC 1108, 48 h, read-out: IZ; method in brief: as §2
Trichoderma viride [30] = assay: Antifungal activity against Trichoderma viride MTCC 1107 assessed as zone of inhibition at 40 uM after 48 hrs by disc diffusion method; assay type: functional; details: MTCC 1107, 48 h, read-out: IZ; method in brief: as §2
Aspergillus flavus [31] = assay: Antifungal activity against Aspergillus flavus MTCC 1021 assessed as zone of inhibition at 80 uM after 48 hrs by disc diffusion method; assay type: functional; details: MTCC 1021, 48 h, read-out: IZ; method in brief: as §2
Curvularia lunata [32] = assay: Antifungal activity against Curvularia lunata MTCC 581 assessed as zone of inhibition at 80 uM after 48 hrs by disc diffusion method; assay type: functional; details: MTCC 581, 48 h, read-out: IZ; method in brief: as §2
Trichoderma viride [33] = assay: Antifungal activity against Trichoderma viride MTCC 1107 assessed as zone of inhibition at 20 uM after 48 hrs by disc diffusion method; assay type: functional; details: MTCC 1107, 48 h, read-out: IZ; method in brief: as §2
Staphylococcus aureus [34] = assay: Antimicrobial activity against Staphylococcus aureus ATCC 11632 after 24 hrs by broth micro serial dilution method; assay type: functional; details: ATCC 11632, 24 h; method in brief: as §4
Escherichia coli [35] = assay: Antimicrobial activity against Escherichia coli ATCC 35218 assessed as diameter of inhibition zone at 20 uM after 24 hrs by Kirby -Baur disc diffusion method; assay type: functional; details: ATCC 35218, 24 h, read-out: DIZ; method in brief: as §1
Curvularia lunata [36] = assay: Antifungal activity against Curvularia lunata MTCC 581 after 48 hrs; assay type: functional; details: MTCC 581, 48 h

COc1cc(/C=C/C(CC(/C=C/c2ccc(O)c(OC)c2)=N/c2ccc(S(=O)(=O)Nc3ccccn3)cc2)=N\c2ccc(S(=O)(=O)Nc3ccccn3)cc2)ccc1O
zone of inhibition at 80 µM (Staphylococcus aureus [1]): 19 mm | inhibition in vivo at 200 mg/kg (Mus musculus): 9.6% | zone of inhibition at 40 µM (Aspergillus flavus [2]): 9 mm | zone of inhibition at 20 µM (Staphylococcus aureus [3]): 13 mm | MIC (Salmonella typhi [4]): 40 µM (≈ 33.2 µg/mL) | IC50 (QG-56): 100 µM | zone of inhibition at 20 µM (Pseudomonas aeruginosa [5]): 13 mm | zone of inhibition at 40 µM (Pseudomonas aeruginosa [6]): 16 mm | zone of inhibition at 40 µM (Staphylococcus aureus [7]): 17 mm | zone of inhibition at 40 µM (Curvularia lunata [8]): 9 mm | zone of inhibition at 80 µM (Pseudomonas aeruginosa [9]): 18 mm | zone of inhibition at 80 µM (Salmonella typhi [10]): 19 mm | MIC (Aspergillus niger [11]): 80 µM (≈ 66.5 µg/mL) | inhibition zone (IZ) (Aspergillus niger [12]): inactive | zone of inhibition at 80 µM (Aspergillus niger [13]): 12 mm | IC50 (HCT-116): 50 µM | zone of inhibition at 20 µM (Bacillus cereus [14]): 10 mm | inhibition zone (IZ) (Aspergillus flavus [15]): inactive | IC50 (HepG2): 100 µM | zone of inhibition at 80 µM (Escherichia coli [16]): 17 mm | zone of inhibition at 80 µM (Trichoderma viride [17]): 17 mm | zone of inhibition at 80 µM (Bacillus cereus [18]): 18 mm | MIC (Aspergillus flavus [19]): > 80 µM | IC50 (HeLa): 50 µM | MIC (Pseudomonas aeruginosa [20]): 40 µM (≈ 33.2 µg/mL) | zone of inhibition at 40 µM (Bacillus cereus [21]): 15 mm | MIC (Escherichia coli [22]): 40 µM (≈ 33.2 µg/mL) | MIC (Trichoderma viride [23]): 20 µM (≈ 16.6 µg/mL) | zone of inhibition at 20 µM (Salmonella typhi [24]): 12 mm | zone of inhibition at 40 µM (Escherichia coli [25]): 16 mm | zone of inhibition at 40 µM (Salmonella typhi [26]): 17 mm | MIC (Bacillus cereus [27]): 40 µM (≈ 33.2 µg/mL) | zone of inhibition at 20 µM (Curvularia lunata [28]): 9 mm | zone of inhibition at 40 µM (Aspergillus niger [29]): 9 mm | zone of inhibition at 40 µM (Trichoderma viride [30]): 13 mm | zone of inhibition at 80 µM (Aspergillus flavus [31]): 11 mm | zone of inhibition at 80 µM (Curvularia lunata [32]): 12 mm | zone of inhibition at 20 µM (Trichoderma viride [33]): 10 mm | MIC (Staphylococcus aureus [34]): 40 µM (≈ 33.2 µg/mL) | zone of inhibition at 20 µM (Escherichia coli [35]): 12 mm | MIC (Curvularia lunata [36]): 80 µM (≈ 66.5 µg/mL)
